# KCNQ1 act = potentiators or activators of human KCNQ1 potassium channel; P51787; CHO-K1 KCNQ1, thallium flux FluxOR fluorescence; active compounds read high; B-score at 10 µM; actives 0.35% (n = 310,000);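 active means fluorescence ratio B-score, a plate-corrected score, at least three library SD, with initial intensity B-score within 5 SD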
#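 Material: CHO-K1 cells stably expressing KCNQ1. Medium: assay buffer for compound exposure, DMSO matched across wells. Reagent: K+/Tl+ depolarizing stimulus. Compound dosing: single-concentration screen. Times: 37 °C overnight plating, 90-min dark dye load, 20-min compound pretreatment. Technique: FluxOR Tl+ flux fluorescence.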
# hERG rescue = compounds protecting human hERG from proarrhythmic drug block | Q12809 | CHO-hERG, FluxOR thallium flux, dofetilide IC70 present | activation (rescue from dofetilide block), less the hit threshold, % at 10 µM | actives 0.51% (n = 310,000);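 active means activation above the mean of controls blocked by dofetilide plus 5 SD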;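 further: thallium influx through hERG after potassium depolarization seen as dye fluorescence rise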
# KCNK3 block = human KCNK3 channel inhibition, primary screen; O14649; CHO-KCNK3 thallium flux, FluxOR fluorescence; active compounds read low; B-score at 10 µM; actives 0.84% (n = 340,000); AID 602410;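 active means B-score under library mean minus 4 SD, starting fluorescence ratio at most library mean plus 5 SD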;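 further: more negative B-score means stronger inhibition of thallium flux through KCNK3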
# KCNQ1 inh = human KCNQ1 channel inhibition; CHO-K1 KCNQ1, FluxOR thallium flux fluorescence; active compounds read high; B-score at 10 µM; actives 1.3% (n = 310,000); AID 2642;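 active means compounds whose thallium flux B-score, printed positive for inhibition, exceeds three library SD while starting fluorescence stays within three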;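 further: channel opened by potassium depolarization with thallium stimulus after 20 min compound exposure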
# KCNK9 block = human KCNK9 channel inhibition; HEK293 KCNK9, FluxOR thallium flux fluorescence; active compounds read low; Q9NPC2; B-score at 10 µM; actives 1.2% (n = 310,000);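 active means ratio B-score over 3 SD below the library mean, with starting fluorescence within 5 SD of its mean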;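 further: negative B-score means less thallium flux so channel inhibition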
# Cl transport mod = KCC2 (human) Cl- transport modulation; Q9H2X9; KCC2 cells, thallium flux FluoZin-2 fluorescence; B-score of Tl+ flux slope (higher = more flux/activation; lower = inhibition) at 10 µM; actives 2.2% (n = 190,000); AID 1456;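 active means thallium flux slope and its plate-corrected score both differing from the plate sample mean at a set confidence after two filtering rounds, in either direction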;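 further: slope of fluorescence scaled to starting intensity during 10 to 20 s after thallium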
# Target sequence (Q9H2X9 whole entry, looked up): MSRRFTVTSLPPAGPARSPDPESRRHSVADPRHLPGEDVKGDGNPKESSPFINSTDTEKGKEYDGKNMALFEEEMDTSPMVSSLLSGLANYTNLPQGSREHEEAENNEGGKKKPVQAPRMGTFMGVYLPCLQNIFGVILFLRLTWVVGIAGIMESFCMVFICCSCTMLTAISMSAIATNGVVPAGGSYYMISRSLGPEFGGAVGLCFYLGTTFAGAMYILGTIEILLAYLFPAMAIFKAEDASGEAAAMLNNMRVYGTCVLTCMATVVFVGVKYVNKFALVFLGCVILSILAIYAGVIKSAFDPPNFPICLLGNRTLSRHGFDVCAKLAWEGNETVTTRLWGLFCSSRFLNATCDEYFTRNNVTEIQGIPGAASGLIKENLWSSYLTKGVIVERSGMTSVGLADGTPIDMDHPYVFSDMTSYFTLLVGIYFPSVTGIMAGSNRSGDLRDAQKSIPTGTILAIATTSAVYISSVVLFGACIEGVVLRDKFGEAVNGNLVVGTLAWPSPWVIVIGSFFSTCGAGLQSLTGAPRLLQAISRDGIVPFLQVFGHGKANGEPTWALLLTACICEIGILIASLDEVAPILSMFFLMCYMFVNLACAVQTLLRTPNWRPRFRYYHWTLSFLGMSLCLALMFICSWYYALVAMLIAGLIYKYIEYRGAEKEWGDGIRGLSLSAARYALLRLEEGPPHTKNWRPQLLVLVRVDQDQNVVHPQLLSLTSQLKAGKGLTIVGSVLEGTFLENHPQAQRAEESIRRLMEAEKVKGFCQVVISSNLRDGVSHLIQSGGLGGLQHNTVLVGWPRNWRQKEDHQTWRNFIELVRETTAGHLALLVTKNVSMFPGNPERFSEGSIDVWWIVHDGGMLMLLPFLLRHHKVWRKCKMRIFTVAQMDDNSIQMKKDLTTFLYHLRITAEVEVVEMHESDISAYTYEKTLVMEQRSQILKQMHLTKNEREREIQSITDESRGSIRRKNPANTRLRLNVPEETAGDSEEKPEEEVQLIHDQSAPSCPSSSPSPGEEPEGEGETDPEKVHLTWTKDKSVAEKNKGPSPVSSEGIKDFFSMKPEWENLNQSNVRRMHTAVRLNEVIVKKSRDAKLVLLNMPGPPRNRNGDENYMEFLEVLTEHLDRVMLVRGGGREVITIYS
# KCC2 sec1 = KCC2 (human) modulation, secondary assay; actives 15% (n = 3,700); normalised thallium flux (F/F0 slope) at 10 µM; shares compounds with Cl transport mod; HEK293-KCC2, thallium flux, FluoZin2 fluorescence; active compounds read high; AID 1713;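 active means thallium flux slope above the same plate's solvent-only control mean plus 3 SD; inconclusive means the two replicate wells disagree; inactive means no significant difference from solvent-only control wells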
# KCC2 bumet counter = thallium flux persisting under bumetanide in KCC2 cells, counter-screen secondary assay. shares compounds with Cl transport mod. HEK293-KCC2 + bumetanide/ouabain, thallium flux FluoZin2; active compounds read high. normalized thallium flux at 10 µM. actives 49% (n = 3,700);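 active means thallium entry rate above the same plate's blocked-transporter control wells by more than 3 SD; inconclusive means the two repeat wells disagree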;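 further: raw slope of fluorescence over initial fluorescence between 10 and 20 s after thallium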
# KCC2 sec2 = KCC2 (human) modulation, second secondary assay; shares compounds with Cl transport mod; HEK293-KCC2, thallium flux FluoZin2 fluorescence; actives lie on both sides; F/F0 rise rate, 10–20 s post-thallium; normalized thallium flux at 10 µM; actives 23% (n = 3,700); AID 1715;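 active means thallium flux slope more than 3 SD above or below the plate's solvent-only control mean, mostly below; inconclusive means the two repeat wells disagreed; inactive means no significant shift from solvent-only controls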;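 further: raw slope with 0.1% DMSO as baseline and bumetanide as block control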
# HEK counter1 = acts in parental HEK cells, KCC2 counter-screen; shares compounds with Cl transport mod; HEK293 parental cells, thallium flux FluoZin2, ouabain; baseline-ratio fluorescence slope, 10–20 s after thallium; thallium flux rate (normalised fluorescence) at 10 µM; actives 46% (n = 3,700); AID 1716;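 active means thallium flux rate significantly above the same plate's solvent-only control wells, beyond their mean plus 3 SD; inconclusive means the two replicate wells gave conflicting results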
# KCC2 ouabain = confirmation of human KCC2 modulators with ouabain. shares compounds with Cl transport mod. HEK293-KCC2, thallium flux FluoZin2 fluorescence; bidirectional: low = inhibitor, high = activator. raw Tl+ flux slope (below DMSO = inhibition, above = activation) at 10 µM. actives 48% (n = 3,700);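 active means thallium flux slope beyond 3 SD from same-plate DMSO control mean in most replicates, usually higher, sometimes lower; inconclusive means repeat tests gave conflicting results; inactive means no significant difference from controls in most replicates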;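 further: slope of initial-normalized fluorescence between seconds 10 and 20 after thallium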
# HEK counter2 = acts in parental HEK cells, second KCC2 counter-screen; shares compounds with Cl transport mod; HEK293 parental, thallium flux FluoZin-2 fluorescence slope; thallium flux slope at 10 µM; actives 33% (n = 3,700); AID 1718;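 active means thallium flux slope above the same plate's solvent-control mean plus 3 SD in both duplicate wells; inconclusive means duplicate wells that disagreed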;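 further: run without ouabain in cells lacking the KCC2 cotransporter; slope of fluorescence scaled to its starting value between 10 and 20 s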
# Starred values were filed as active, the others as inactive; i = inactive; ? = inconclusive; . = no result given. Most compounds without a hit are left out; they make up all but 4.1% or so of the library.
SMILES,KCNQ1 act,hERG rescue,KCNK3 block,KCNQ1 inh,KCNK9 block,Cl transport mod,KCC2 sec1,KCC2 bumet counter,KCC2 sec2,HEK counter1,KCC2 ouabain,HEK counter2
Cc1nc2ncnn2c(C)c1Cc1ccccc1Cl,i,-15,i,i,i,0.99,.,.,.,.,.,.
CCc1cc2cccc(C)c2nc1SCC(=O)N1CCN(C(=O)c2ccco2)CC1,i,-21,i,i,i,-3.2*,0.016,0.0043,0.021*,0.0047*,0.013*,0.0072*
CC(NC(=O)c1ccco1)C(=O)OCc1cccc(Cl)c1 (stereo not drawn),i,-12,i,i,i,6.1*,0.0099,0.0057,0.035,0.0064,0.02,0.01
COc1ccc(C(=O)NC(=S)N2CCCCC2)cc1[N+](=O)[O-],i,-7,i,i,i,6.8*,0.012,0.021*,0.035,0.012*,0.026,?
CN1C(=O)C(=O)/C(=C(/O)c2ccc(Br)cc2)C1c1cccc([N+](=O)[O-])c1 (stereo not drawn),i,-6,i,i,i,.,.,.,.,.,.,.
CCN(C(=O)CSc1nc2ccc(O)cc2c(=O)n1-c1ccc(OC)c(OC)c1)C1CCS(=O)(=O)C1 (stereo not drawn),.,.,i,.,.,.,.,.,.,.,.,.
C/C(N)=C(/C#N)C(=O)CSc1nc2ccccc2c(=O)n1Cc1ccc(C)cc1,i,-5,i,i,i,22*,0.008,0.021*,0.032,0.025*,0.029*,0.016*
COc1ccc(-n2c(SCC(=O)Nc3cc(C)on3)nc3c([nH]c4ccccc43)c2=O)cc1OC,i,-6,i,i,i,.,.,.,.,.,.,.
Cn1c(O)c(N=Nc2ccccc2)c2ccccc21,i,1,i,i,i,.,.,.,.,.,.,.
CCOCCCNC(=O)N[C@@H](C)C(=O)OC,i,-1,i,i,i,.,.,.,.,.,.,.
COC(=O)c1c(NC(=O)c2ccccc2)sc2c1CC(C)(C)OC2,i,-4,i,i,i,.,.,.,.,.,.,.
COc1ccc(Cl)cc1NC(=O)CNCc1cccs1,i,-8,i,i,i,.,.,.,.,.,.,.
O=C(COc1ccccc1/C=C1\SC(=O)NC1=O)Nc1ccc(F)cc1,i,-1,i,i,i,-3.1*,0.0075,0.0068,0.032,0.0036,0.013*,0.011
O=C(NC(=S)Nc1ccccc1N1CCN(C(=O)c2ccccc2)CC1)c1cccs1,i,-10,i,i,i,-0.4,.,.,.,.,.,.
C/C(=N/NC(=S)Nc1cccc(C)c1)c1cccc([N+](=O)[O-])c1,10*,0,i,i,i,30*,0.0087,0.037*,?,0.037*,0.036*,0.027*
O=C(/C=C/c1cccc(Br)c1)Nc1nn[nH]n1,i,-6,.,i,i,0.017,.,.,.,.,.,.
CN(C)C(=N)c1n[nH]nc1SCc1ccc(Cl)c(Cl)c1,i,-11,i,i,i,0.36,.,.,.,.,.,.
FC(F)(F)c1cccc(NC(=S)NC2CCCC2)c1,i,-14,i,i,i,-1.7,.,.,.,.,.,.
Cc1cc(Br)ccc1OCC(=O)NNC(=O)C(=O)Nc1ccccc1,92*,51*,i,i,i,.,0.022*,0.093*,?,0.087*,0.075*,0.072*
O=C(NC(=S)Nc1ccccc1N1CCCCC1)c1cccs1,12*,7.5*,i,i,i,18*,?,0.035*,0.034,0.051*,0.042*,0.016*
CC1=NN(C(N)=S)C(=O)C1N=Nc1c(C)cc(C)cc1C (stereo not drawn),i,-5,i,i,i,1.9,.,.,.,.,.,.
Cc1nnsc1C(=O)NNc1c(Cl)cccc1Cl,i,-8,i,i,i,1.1,.,.,.,.,.,.
CCN(CCO)Cc1cc(=O)oc2c(C)c(C)ccc12,i,-1,i,i,i,-0.94,.,.,.,.,.,.
Cc1cccc(C=Nc2ccccc2C(N)=O)c1,i,-8,i,i,i,-4.7*,0.005,0.0048,0.03,0.0074,0.018,0.011
CCN(CC)CCNC(=O)C(C)c1nn(CC)c(=O)c2ccccc12 (stereo not drawn),i,-5,i,i,i,.,.,.,.,.,.,.
SMILES,KCNQ1 act,hERG rescue,KCNK3 block,KCNQ1 inh,KCNK9 block,Cl transport mod,KCC2 sec1,KCC2 bumet counter,KCC2 sec2,HEK counter1,KCC2 ouabain,HEK counter2
O=C(CSCc1ccccc1)Nc1ccccc1C(=O)Nc1ccc(C(=O)O)cc1,i,-7,i,i,i,0.18,.,.,.,.,.,.
O=C(CSc1nccc(=O)[nH]1)N1CCc2ccccc2C1,i,-2,i,i,i,-4.9*,0.0057,0.005,0.023*,0.0069,0.015*,0.0092
O=c1c2ccccc2nc(/C=C/c2ccc(Br)cc2)n1CCO,i,-4,i,i,i,.,.,.,.,.,.,.
O=C(CNC(=O)/C(=C/c1ccccc1)NC(=O)c1ccc(Br)cc1)OCc1ccccc1,i,-5,i,i,i,-6.9*,0.0078,0.0057,0.022*,0.0064,0.011*,0.009
C=CCN(c1ccc(OC)cc1)S(=O)(=O)c1ccc(Cl)c(C(=O)OCC(=O)NC2CC2)c1,i,-9,i,i,i,-3.8*,0.0093,0.0071,?,0.006,0.014*,0.0097
c1ccc2ncc(-n3cnnn3)cc2c1,i,-8,i,i,i,3*,0.01,0.0066,0.036,0.0083,0.022,0.01
Cc1c(Cl)cccc1NC(=S)NCCc1ccc(C(F)(F)F)cc1,i,-10,i,7*,i,-0.052,.,.,.,.,.,.
